According to ChEMBL document CHEMBL5303300, “EUbOPEN Chemogenomics Library - Multiplex” (2023):
Several values for one entry are separate records, joined by “and”; a condition that tells them apart may be missing. Identical values can stand only once.

Tested on: Fibroblast
Assay: Multiplex assay against human fibroblast
Format: toxicity, cell-based
Conditions: number of replicates 2
Outline: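 Phenotypes for tubulin, mitochondrial mass and membrane permeability are expressed as per cents of healthy-nucleus cells. Cells were stained live at seeding with Hoechst33342, BioTracker Green Microtubule Cytoskeleton Dye, MitoTracker Red and Annexin V Alexa Fluor 680, then imaged after compound addition on a CQ1 microscope at 37°C and 5% CO2. Machine-learning gating in CellPathfinder separated Hoechst high-intensity objects from normal cells, divided normal cells by nuclear state (healthy, pyknosed, fragmented) and divided pyknosed cells into mitotic or apoptotic.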

[1] = 12 h, 1 µM, compound concentration 1 uM
[2] = 12 h, 10 µM, compound concentration 10 uM
[3] = 24 h, 1 µM, compound concentration 1 uM
[4] = 24 h, 10 µM, compound concentration 10 uM
[5] = 48 h, 1 µM, compound concentration 1 uM
[6] = 48 h, 10 µM, compound concentration 10 uM

## CCNc1ccc(-c2nn(-c3ccccc3C)c3c2C(C)Cc2nc(NC(=O)OC)sc2-3)cn1.O=C(O)C(F)(F)F (stereo not drawn)
[1]
  Population Apoptotic (%): 34% and 35%
  Population Fragmented Nuclei (%): 22% and 27%
  Population Healthy Nuclei (%): 60% and 57%
  Population Hoechst High Intensity Objects (%): 0%
  Population Membrane Permeable-Phenotype (%): 5% and 3%
  Population Mitochondria Different-Phenotype (%): 0% and 3%
  Population Mitotic Cells (%): 65%
  Population Normal (%): 100%
  Population Pyknosed Nuclei (%): 17% and 14%
  Population Tubulin-Different-Phenotype (%): 35% and 27%
  Total Cell Count: 255 and 278
[2]
  Population Apoptotic (%): 43% and 57%
  Population Fragmented Nuclei (%): 15% and 26%
  Population Healthy Nuclei (%): 66% and 61%
  Population Hoechst High Intensity Objects (%): 0% and 1%
  Population Membrane Permeable-Phenotype (%): 17% and 10%
  Population Mitochondria Different-Phenotype (%): 6% and 12%
  Population Mitotic Cells (%): 56% and 42%
  Population Normal (%): 100% and 98%
  Population Pyknosed Nuclei (%): 18% and 12%
  Population Tubulin-Different-Phenotype (%): 87% and 86%
  Total Cell Count: 216 and 211
[3]
  Population Apoptotic (%): 40% and 46%
  Population Fragmented Nuclei (%): 20% and 17%
  Population Healthy Nuclei (%): 64% and 70%
  Population Hoechst High Intensity Objects (%): 0%
  Population Membrane Permeable-Phenotype (%): 4% and 3%
  Population Mitochondria Different-Phenotype (%): 2% and 4%
  Population Mitotic Cells (%): 60% and 53%
  Population Normal (%): 100% and 99%
  Population Pyknosed Nuclei (%): 15% and 12%
  Population Tubulin-Different-Phenotype (%): 35% and 28%
  Total Cell Count: 225 and 233
[4]
  Population Apoptotic (%): 62% and 68%
  Population Fragmented Nuclei (%): 21% and 27%
  Population Healthy Nuclei (%): 62% and 65%
  Population Hoechst High Intensity Objects (%): 0%
  Population Membrane Permeable-Phenotype (%): 9% and 8%
  Population Mitochondria Different-Phenotype (%): 12%
  Population Mitotic Cells (%): 37% and 31%
  Population Normal (%): 99% and 100%
  Population Pyknosed Nuclei (%): 16% and 7%
  Population Tubulin-Different-Phenotype (%): 88%
  Total Cell Count: 195 and 209
[5]
  Population Apoptotic (%): 58% and 20%
  Population Fragmented Nuclei (%): 13% and 15%
  Population Healthy Nuclei (%): 77% and 78%
  Population Hoechst High Intensity Objects (%): 0%
  Population Membrane Permeable-Phenotype (%): 5% and 2%
  Population Mitochondria Different-Phenotype (%): 2% and 0%
  Population Mitotic Cells (%): 41% and 80%
  Population Normal (%): 100% and 99%
  Population Pyknosed Nuclei (%): 8% and 6%
  Population Tubulin-Different-Phenotype (%): 26% and 18%
  Total Cell Count: 208 and 225
[6]
  Population Apoptotic (%): 84% and 76%
  Population Fragmented Nuclei (%): 15% and 19%
  Population Healthy Nuclei (%): 65% and 64%
  Population Hoechst High Intensity Objects (%): 0%
  Population Membrane Permeable-Phenotype (%): 5% and 3%
  Population Mitochondria Different-Phenotype (%): 19% and 22%
  Population Mitotic Cells (%): 15% and 24%
  Population Normal (%): 100%
  Population Pyknosed Nuclei (%): 18% and 15%
  Population Tubulin-Different-Phenotype (%): 87% and 90%
  Total Cell Count: 169 and 157

## CS(=O)(=O)c1ccc(C(=O)Nc2cc(F)cc(COc3ccc(Br)cc3CN3CC[C@H](O)C3)c2)c(Cl)c1.O=CO
[1]
  Population Apoptotic (%): 47% and 46%
  Population Healthy Nuclei (%): 54% and 67%
  Population Mitotic Cells (%): 52% and 53%
  Population Pyknosed Nuclei (%): 32% and 19%
  Total Cell Count: 177 and 249
[2]
  Population Apoptotic (%): 54% and 58%
  Population Fragmented Nuclei (%): 16% and 19%
  Population Healthy Nuclei (%): 51% and 54%
  Population Mitotic Cells (%): 45% and 41%
  Population Pyknosed Nuclei (%): 31% and 26%
  Total Cell Count: 197 and 232
[3]
  Population Apoptotic (%): 56% and 57%
  Population Fragmented Nuclei (%): 17% and 22%
  Population Healthy Nuclei (%): 55% and 57%
  Population Mitotic Cells (%): 43% and 42%
  Population Pyknosed Nuclei (%): 26% and 20%
  Total Cell Count: 195 and 268
[4]
  Population Fragmented Nuclei (%): 18%
  Population Healthy Nuclei (%): 57% and 54%
  Population Mitotic Cells (%): 9% and 16%
  Population Pyknosed Nuclei (%): 23% and 22%
  Total Cell Count: 187 and 243
[5]
  Population Apoptotic (%): 76%
  Population Fragmented Nuclei (%): 21%
  Population Healthy Nuclei (%): 57% and 61%
  Population Mitotic Cells (%): 21% and 23%
  Population Pyknosed Nuclei (%): 20% and 14%
  Total Cell Count: 201 and 289
[6]
  Population Apoptotic (%): 97%
  Population Fragmented Nuclei (%): 17% and 19%
  Population Healthy Nuclei (%): 54%
  Population Mitotic Cells (%): 2% and 7%
  Population Pyknosed Nuclei (%): 28% and 25%
  Total Cell Count: 144 and 211

## Cc1ccc(C(=O)Nc2cc(N3CCN(C)CC3)cc(C(F)(F)F)c2)cc1-n1cc(-c2cnn(C)c2C)nn1.Cl
[1]
  Population Apoptotic (%): 40% and 42%
  Population Fragmented Nuclei (%): 6% and 16%
  Population Healthy Nuclei (%): 48% and 59%
  Population Hoechst High Intensity Objects (%): 0%
  Population Membrane Permeable-Phenotype (%): 20% and 12%
  Population Mitochondria Different-Phenotype (%): 2%
  Population Mitotic Cells (%): 59% and 57%
  Population Normal (%): 100%
  Population Pyknosed Nuclei (%): 44% and 24%
  Population Tubulin-Different-Phenotype (%): 35% and 32%
  Total Cell Count: 165 and 172
[2]
  Population Apoptotic (%): 61% and 35%
  Population Fragmented Nuclei (%): 17% and 18%
  Population Healthy Nuclei (%): 51% and 62%
  Population Hoechst High Intensity Objects (%): 0% and 1%
  Population Membrane Permeable-Phenotype (%): 12% and 11%
  Population Mitochondria Different-Phenotype (%): 4% and 7%
  Population Mitotic Cells (%): 38% and 64%
  Population Normal (%): 99% and 98%
  Population Pyknosed Nuclei (%): 30% and 19%
  Population Tubulin-Different-Phenotype (%): 85% and 70%
  Total Cell Count: 198 and 294
[3]
  Population Apoptotic (%): 65% and 41%
  Population Fragmented Nuclei (%): 10% and 17%
  Population Healthy Nuclei (%): 46% and 59%
  Population Hoechst High Intensity Objects (%): 0%
  Population Membrane Permeable-Phenotype (%): 7% and 4%
  Population Mitochondria Different-Phenotype (%): 7%
  Population Mitotic Cells (%): 34% and 58%
  Population Normal (%): 99% and 100%
  Population Pyknosed Nuclei (%): 42% and 23%
  Population Tubulin-Different-Phenotype (%): 36% and 35%
  Total Cell Count: 150 and 176
[4]
  Population Apoptotic (%): 68% and 63%
  Population Fragmented Nuclei (%): 16% and 17%
  Population Healthy Nuclei (%): 57% and 59%
  Population Hoechst High Intensity Objects (%): 0% and 1%
  Population Membrane Permeable-Phenotype (%): 7% and 5%
  Population Mitochondria Different-Phenotype (%): 12% and 15%
  Population Mitotic Cells (%): 31% and 36%
  Population Normal (%): 99% and 98%
  Population Pyknosed Nuclei (%): 25% and 23%
  Population Tubulin-Different-Phenotype (%): 76% and 58%
  Total Cell Count: 261 and 279
[5]
  Population Apoptotic (%): 76% and 68%
  Population Fragmented Nuclei (%): 15% and 18%
  Population Healthy Nuclei (%): 49% and 66%
  Population Hoechst High Intensity Objects (%): 0% and 1%
  Population Membrane Permeable-Phenotype (%): 2%
  Population Mitochondria Different-Phenotype (%): 5%
  Population Mitotic Cells (%): 23% and 32%
  Population Normal (%): 100% and 98%
  Population Pyknosed Nuclei (%): 34% and 15%
  Population Tubulin-Different-Phenotype (%): 32% and 19%
  Total Cell Count: 161 and 167
[6]
  Population Apoptotic (%): 84% and 82%
  Population Fragmented Nuclei (%): 19%
  Population Healthy Nuclei (%): 59% and 63%
  Population Hoechst High Intensity Objects (%): 3% and 4%
  Population Membrane Permeable-Phenotype (%): 5% and 6%
  Population Mitochondria Different-Phenotype (%): 10%
  Population Mitotic Cells (%): 15% and 17%
  Population Normal (%): 96% and 95%
  Population Pyknosed Nuclei (%): 21% and 17%
  Population Tubulin-Different-Phenotype (%): 68% and 54%
  Total Cell Count: 226 and 303

## CCCN(CCc1cccs1)[C@H]1CCc2c(O)cccc2C1 [ROTIGOTINE]
[1]
  Population Apoptotic (%): 73% and 35%
  Population Fragmented Nuclei (%): 9% and 11%
  Population Healthy Nuclei (%): 76% and 71%
  Population Hoechst High Intensity Objects (%): 0%
  Population Membrane Permeable-Phenotype (%): 6% and 3%
  Population Mitochondria Different-Phenotype (%): 2% and 0%
  Population Mitotic Cells (%): 26% and 64%
  Population Normal (%): 100% and 99%
  Population Pyknosed Nuclei (%): 14% and 16%
  Population Tubulin-Different-Phenotype (%): 15% and 10%
[2]
  Population Fragmented Nuclei (%): 17% and 18%
  Population Healthy Nuclei (%): 78% and 73%
  Population Hoechst High Intensity Objects (%): 0%
  Population Membrane Permeable-Phenotype (%): 0% and 1%
  Population Mitochondria Different-Phenotype (%): 0% and 1%
  Population Mitotic Cells (%): 50% and 86%
  Population Normal (%): 100%
  Population Pyknosed Nuclei (%): 4% and 7%
  Population Tubulin-Different-Phenotype (%): 13% and 14%
[3]
  Population Apoptotic (%): 52% and 46%
  Population Fragmented Nuclei (%): 9% and 12%
  Population Healthy Nuclei (%): 81% and 75%
  Population Hoechst High Intensity Objects (%): 0%
  Population Membrane Permeable-Phenotype (%): 4%
  Population Mitochondria Different-Phenotype (%): 0% and 1%
  Population Mitotic Cells (%): 47% and 53%
  Population Normal (%): 100% and 99%
  Population Pyknosed Nuclei (%): 9% and 12%
  Population Tubulin-Different-Phenotype (%): 7% and 6%
[4]
  Population Fragmented Nuclei (%): 24% and 14%
  Population Healthy Nuclei (%): 71% and 80%
  Population Hoechst High Intensity Objects (%): 0%
  Population Membrane Permeable-Phenotype (%): 1% and 0%
  Population Mitochondria Different-Phenotype (%): 0% and 2%
  Population Normal (%): 100%
  Population Pyknosed Nuclei (%): 3% and 5%
  Population Tubulin-Different-Phenotype (%): 10% and 8%
[5]
  Population Apoptotic (%): 36% and 68%
  Population Fragmented Nuclei (%): 11% and 13%
  Population Healthy Nuclei (%): 82% and 79%
  Population Hoechst High Intensity Objects (%): 0%
  Population Membrane Permeable-Phenotype (%): 3% and 2%
  Population Mitochondria Different-Phenotype (%): 0%
  Population Mitotic Cells (%): 63% and 31%
  Population Normal (%): 100%
  Population Pyknosed Nuclei (%): 5% and 7%
  Population Tubulin-Different-Phenotype (%): 5% and 3%
[6]
  Population Apoptotic (%): 87% and 80%
  Population Fragmented Nuclei (%): 19% and 20%
  Population Healthy Nuclei (%): 76% and 77%
  Population Hoechst High Intensity Objects (%): 0%
  Population Membrane Permeable-Phenotype (%): 3% and 1%
  Population Mitochondria Different-Phenotype (%): 0%
  Population Mitotic Cells (%): 12% and 20%
  Population Normal (%): 100%
  Population Pyknosed Nuclei (%): 4% and 2%
  Population Tubulin-Different-Phenotype (%): 9% and 3%
